What is called pKi is the negative decadic logarithm of the Ki, by convention in mol/L. Usually pEC50 stands for the negative decadic logarithm of the EC50, by convention in mol/L. The Emax is the greatest response seen or fitted, relative to the assay's reference.

pEC50, pKi: −log10 of the molar value. The source made the active and inactive calls. The rule behind the calls is not given here.

Data on eleven compounds can be found in ChEMBL document CHEMBL1909509, “Mepyramine-JNJ7777120-hybrid compounds show high affinity to hH(1)R, but low affinity to hH(4)R” (Bioorg Med Chem Lett, 2011).

For experiment [1], the target named is Histamine H1 receptor (Homo sapiens, UniProt P35367). Put plainly: biochemical. The format is cell-based, Sf9.
Experiment [2] deals with T1, Histamine H4 receptor (Homo sapiens, UniProt Q9H3N8). Put plainly: Partial agonist activity at human H4R expressed in Sf9 cells co-expressing RGS19, Galphai2 and Gbeta1gamma2 assessed as stimulation of [35S]GTPgammaS binding. The class given is functional. (In general: GTPγS is a poorly hydrolysed GTP analogue; its binding reports G protein activation.)
In experiment [3] the target is T1, Histamine H4 receptor. The experiment in a line: Partial agonist activity at human H4R expressed in Sf9 cells co-expressing RGS19, Galphai2 and Gbeta1gamma2 assessed as stimulation of [35S]GTPgammaS binding relative to histamine. The class given is functional.
The target in experiment [4] is Histamine H1 receptor (Cavia porcellus) (UniProt P31389). Put plainly: Partial agonist activity at H1R in guinea pig ileum assessed as inhibition of histamine-induced muscle contraction after 15 mins. The class given is functional, tissue-based. Put shortly: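 Isolated guinea-pig ileum, contraction induced by histamine; test ligand incubated 15 min before the histamine response.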

In experiment [5] the target is Histamine H1 receptor (Cavia porcellus, UniProt P31389). The experiment in a line: Antagonist activity at H1R in guinea pig ileum assessed as inhibition of histamine-induced muscle contraction after 15 mins. The class given is functional, tissue-based. As to conditions: read-out: pA2 (converted).
Experiment [6] addresses T1, Histamine H4 receptor. Put plainly: Displacement of [3H]histamine from human H4R expressed in Sf9 cells co-expressing RGS19, Galphai2 and Gbeta1gamma2 after 60 mins by liquid scintillation counting. On the technique in general: Loss of bound radioactivity is the signal in a displacement assay; it reports binding, not function.
Experiment [7] concerns the target T1, Histamine H4 receptor. The experiment in a line: Inverse agonist activity at human H4R expressed in Sf9 cells co-expressing RGS19, Galphai2 and Gbeta1gamma2 assessed as […] of [35S]GTPgammaS binding. The format is functional.
Experiment [8] deals with T1, Histamine H4 receptor. Put plainly: Inverse agonist activity at human H4R expressed in Sf9 cells co-expressing RGS19, Galphai2 and Gbeta1gamma2 assessed as […] of [35S]GTPgammaS binding relative to histamine. The class given is functional.

Sequence of Histamine H1 receptor (Cavia porcellus) (P31389 whole entry): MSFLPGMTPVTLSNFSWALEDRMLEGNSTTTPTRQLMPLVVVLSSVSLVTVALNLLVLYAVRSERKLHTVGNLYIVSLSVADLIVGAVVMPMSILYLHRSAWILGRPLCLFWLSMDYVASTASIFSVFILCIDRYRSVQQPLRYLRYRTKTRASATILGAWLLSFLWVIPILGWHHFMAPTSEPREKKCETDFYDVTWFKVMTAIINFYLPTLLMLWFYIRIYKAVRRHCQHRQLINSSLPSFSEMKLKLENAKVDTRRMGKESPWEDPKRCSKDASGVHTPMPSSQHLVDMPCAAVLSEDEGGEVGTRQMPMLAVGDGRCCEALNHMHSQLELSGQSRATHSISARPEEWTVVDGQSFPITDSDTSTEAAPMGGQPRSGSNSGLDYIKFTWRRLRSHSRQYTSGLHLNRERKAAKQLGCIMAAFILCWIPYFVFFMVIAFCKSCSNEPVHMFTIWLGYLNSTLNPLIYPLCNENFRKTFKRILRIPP
Sequence of Histamine H1 receptor (Cavia porcellus, UniProt P31389) (P31389 whole entry): as above
Sequence of Histamine H1 receptor (Homo sapiens, UniProt P35367) (P35367 whole entry): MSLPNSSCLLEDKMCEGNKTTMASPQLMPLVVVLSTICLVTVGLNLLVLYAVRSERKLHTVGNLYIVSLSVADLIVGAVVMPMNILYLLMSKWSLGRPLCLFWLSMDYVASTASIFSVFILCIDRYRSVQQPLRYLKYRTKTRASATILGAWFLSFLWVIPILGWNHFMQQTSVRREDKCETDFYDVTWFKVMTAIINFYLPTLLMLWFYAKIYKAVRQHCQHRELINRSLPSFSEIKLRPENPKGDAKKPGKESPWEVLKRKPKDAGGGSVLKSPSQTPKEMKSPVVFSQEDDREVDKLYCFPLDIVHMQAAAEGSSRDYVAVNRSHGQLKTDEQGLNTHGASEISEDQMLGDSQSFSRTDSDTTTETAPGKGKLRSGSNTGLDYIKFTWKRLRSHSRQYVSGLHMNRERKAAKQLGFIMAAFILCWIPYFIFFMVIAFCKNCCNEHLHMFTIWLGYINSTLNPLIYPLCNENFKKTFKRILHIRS
T1 sequence (Q9H3N8 whole entry): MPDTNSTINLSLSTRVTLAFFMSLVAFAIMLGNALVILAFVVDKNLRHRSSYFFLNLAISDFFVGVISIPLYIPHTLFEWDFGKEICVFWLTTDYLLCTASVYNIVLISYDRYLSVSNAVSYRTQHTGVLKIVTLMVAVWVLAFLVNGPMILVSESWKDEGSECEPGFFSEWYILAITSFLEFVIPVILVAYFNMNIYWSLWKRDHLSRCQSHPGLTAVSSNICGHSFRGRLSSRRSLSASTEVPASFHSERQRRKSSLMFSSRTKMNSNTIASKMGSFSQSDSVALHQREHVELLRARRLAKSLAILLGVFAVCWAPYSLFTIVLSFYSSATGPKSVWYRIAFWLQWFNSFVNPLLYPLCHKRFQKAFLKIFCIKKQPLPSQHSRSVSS

In the case of `COc1ccc(CN(CCN2CCN(C(=O)c3cc4ccccc4[nH]3)CC2)c2ccccn2)cc1`, the negative logarithm of the Ki (pKi) is 6.77 in experiment [1] and 5.23 in experiment [6]. In addition, in experiment [2], the pEC50 is 3.98. Moreover, in experiment [3], the Emax is 88%. Besides, the inhibition result in experiment [4] is “inactive”. Moreover, the Kb in experiment [5] was 10.7 nM.
For `COc1ccc(CN(CCN2CCN(C(=O)c3cc4cc(Cl)ccc4[nH]3)CC2)c2ccccn2)cc1`, the negative-log Ki (pKi) is 6.11 in experiment [1] and 4.80 in experiment [6]. Moreover, the inhibition entry in experiment [4] was “inactive”. Moreover, the Kb in experiment [5] is 20.4 nM.
The matching figures for `COc1ccc(CN(CCN2CCN(C(=O)c3nc4ccccc4[nH]3)CC2)c2ccccn2)cc1`: 6.22, 4.65, “inactive” and 7.24 nM.
For `COc1ccc(CCN2CCC(Nc3nc4ccccc4n3Cc3ccc(F)cc3)CC2)cc1` [ASTEMIZOLE], in experiment [6], the pKi was 5.10.
As to `COc1ccc(CN(CCN(C)CCN2CCN(C(=O)c3cc4cc(Cl)ccc4[nH]3)CC2)c2ccccn2)cc1`, the pKi in experiment [1] was 7.00; in experiment [6], 5.17. The inhibition result in experiment [4] was “inactive”. In addition, the Kb in experiment [5] is 7.59 nM.
For `COc1ccc(CN(CCN(C)CC(C)Nc2ccc3[nH]c(C(=O)N4CCN(C)CC4)cc3c2)c2ccccn2)cc1` (racemic), in that order: 6.67, 4.85, “inactive” and 12.6 nM.
As to `CN1CCN(C(=O)c2nc3ccccc3[nH]2)CC1`, in experiment [6], the negative-log Ki (pKi) is 6.54.
As for `O=C(c1cc2ccccc2[nH]1)N1CCN(CCN2CCC(Nc3nc4ccccc4n3Cc3ccc(F)cc3)CC2)CC1`, the negative-log Ki (pKi) is 8.26 in experiment [1] and 4.98 in experiment [6].
As to `COc1ccc(CN(CCN(C)CCN2CCN(C(=O)c3cc4ccccc4[nH]3)CC2)c2ccccn2)cc1`, the results for the pKi in experiment [1] and in experiment [6] were 8.15 and 5.05, respectively. For the same compound, in experiment [4], the inhibition result was “inactive”. Besides, the pEC50 in experiment [7] was less than 4.00. The Kb in experiment [5] is 4.9 nM. Moreover, in experiment [8], the Emax was less than -1%.
In the case of `COc1ccc(CN(CCN[C@H]2CCN(C(=O)c3cc4ccccc4[nH]3)C2)c2ccccn2)cc1`, the values for the pKi in experiment [1] and in experiment [6] were 6.34 and 4.56, respectively. Also, in experiment [4], the inhibition entry was “inactive”. The Kb in experiment [5] was 8.51 nM.
On to `O=C(c1cc2ccccc2[nH]1)N1CCN(CCOC(c2ccccc2)c2ccccc2)CC1`, for which the values for the pKi in experiment [1] and in experiment [6] were 6.65 and 4.75, respectively. The inhibition entry in experiment [4] was “inactive”.
